Measured values from ChEMBL document CHEMBL4011646, “Discovery of a Small-Molecule Inhibitor of Interleukin 15: Pharmacophore-Based Virtual Screening and Hit Optimization” (J Med Chem, 2017).
pIC50, pKd: −log10 of the molar value.

Legend:
[1] = Inhibition of recombinant human IL2R/IL2-induced mouse 32D-beta cell proliferation preincubated for 30 mins with protein followed by cell addition measured after 2.5 days by Alamar blue reduction assay; conditions: for pIC50: Homo sapiens, read-out: IC50
Method in brief: (§1)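 32Dβ cells (IL-2Rβ/γ) were starved 4 h without cytokine, then 1 × 10^4 cells were cultured 2.5 days with 100 pM RLI or 1.5 nM IL-2. The cytokine was preincubated 30 min with fixed or increasing compound concentrations or vehicle (culture medium, DMSO 0.1% final). Alamar blue was added for 6 h at 37 °C, with fluorescence read at ex 560/em 590 nm. Tested in triplicate; IC50 is the mean of ≥2 independent assays.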

IL15-IL15 receptor [2] = target: IL15-IL15 receptor (Homo sapiens, UniProt P40933+Q13261); assay: Inhibition of human IL-15Ralpha-sushi domain/human IL-15-induced mouse 32D-beta cell proliferation preincubated for 30 mins with protein followed by cell addition measured after 2.5 days by Alamar blue reduction assay; method in brief: as §1
Sequence of IL15-IL15 receptor (Homo sapiens, UniProt P40933+Q13261) (P40933 whole entry, the tested form may be a part): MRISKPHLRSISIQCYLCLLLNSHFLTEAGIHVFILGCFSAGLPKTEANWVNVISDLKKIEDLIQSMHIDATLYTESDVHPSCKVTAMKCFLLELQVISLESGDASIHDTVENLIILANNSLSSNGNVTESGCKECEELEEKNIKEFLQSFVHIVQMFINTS
Sequence of IL15-IL15 receptor (Homo sapiens, UniProt P40933+Q13261) (Q13261 whole entry, the tested form may be a part): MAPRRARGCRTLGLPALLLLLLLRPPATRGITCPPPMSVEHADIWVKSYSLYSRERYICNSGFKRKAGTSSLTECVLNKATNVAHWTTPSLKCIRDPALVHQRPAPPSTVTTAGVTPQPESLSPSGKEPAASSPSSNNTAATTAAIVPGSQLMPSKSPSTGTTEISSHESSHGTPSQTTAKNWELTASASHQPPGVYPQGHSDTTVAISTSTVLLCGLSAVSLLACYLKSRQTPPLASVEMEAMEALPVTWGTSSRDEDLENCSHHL

Interleukin-15 = Interleukin-15 (Homo sapiens, UniProt P40933); assay: Binding affinity to recombinant human IL-15 by SPR assay
Sequence of Interleukin-15 (P40933 whole entry): as the sequence (P40933 whole entry, the tested form may be a part) above
Method in brief: (§2)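 SPR on a BIAcore 3000 at 25 °C. Recombinant IL-15, RLI or IL-2 was amine-coupled to CM5 chips, and compounds were flowed over at 100 μM or at increasing concentrations (3.125–100 μM) in PBS or 1% or 5% DMSO. Binding was read as the change in RU, and Kd was derived from direct interaction.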

[3] = Inhibition of IL2R/IL2 interaction in human NK92 cells assessed as reduction IL2-induced STAT5 phosphorylation preincubated for 30 mins with IL2 followed by cell addition measured after 1 hr by AlphaScreen assay; type: cell-based
Method in brief: (§3)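 NK-92 cells were washed and serum-starved overnight, then 2 × 10^5 cells were stimulated at 37 °C for 1 h with IL-15 (50 pM fixed) or IL-2. The cytokine had been preincubated 30 min with increasing compound concentrations or vehicle (PBS, BSA 0.1%, DMSO 0.6% final). Cells were lysed and p-Stat5 read by AlphaScreen SureFire. Duplicates, ≥3 independent experiments. Result is % reduction of the cytokine p-Stat5 response.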

IL15-IL15 receptor [4] = target: IL15-IL15 receptor (Homo sapiens, UniProt P40933); assay: Inhibition of IL15R/IL15 interaction in human NK92 cells assessed as reduction of IL15-induced STAT5 phosphorylation preincubated for 30 mins with IL15 followed by cell addition measured after 1 hr by AlphaScreen assay; type: cell-based; method in brief: as §3
Sequence of IL15-IL15 receptor (Homo sapiens, UniProt P40933) (P40933 whole entry): as the sequence (P40933 whole entry, the tested form may be a part) above
Sequence of IL15-IL15 receptor (Homo sapiens, UniProt P40933) (Q13261 whole entry, further chain): as the sequence (Q13261 whole entry, the tested form may be a part) above

Interleukin-2 = Interleukin-2 (Homo sapiens, UniProt P60568); assay: Binding affinity to recombinant human IL-2 by SPR assay; method in brief: as §2
Sequence of Interleukin-2 (P60568 whole entry): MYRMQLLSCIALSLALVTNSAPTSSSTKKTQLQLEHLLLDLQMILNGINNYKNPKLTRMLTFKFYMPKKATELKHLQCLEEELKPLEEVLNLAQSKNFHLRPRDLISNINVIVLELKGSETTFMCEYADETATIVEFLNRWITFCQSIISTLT

Compound	pIC50 [3]	pIC50 (IL15-IL15 receptor [4])	pIC50 [1]	also measured
Cn1nc(Cc2nnc(SCCCCCCCC(=O)Nc3ccc(Cl)cc3Cl)o2)c2ccccc2c1=O			6.10	
Cn1c(Cc2nn(C)c(=O)c3ccccc23)nnc1SCC(=O)Nc1cccc(C(=O)O)c1				IC50 (IL15-IL15 receptor [2]): Not Active; IC50 [1]: Not Active
CCCCCCCCCCSc1nnc(Cc2nn(C)c(=O)c3ccccc23)n1C			5.00	
Cn1c(Cc2nn(C)c(=O)c3ccccc23)nnc1S(=O)(=O)CCCCCCCC(=O)Nc1ccc(Br)cc1Br			5.80	
CN(C(=O)CSc1nnc(Cc2nn(C)c(=O)c3ccccc23)n1C)c1ccc(Cl)cc1Cl				IC50 [1]: Not Active
CC(C)COc1ccc(NC(=O)CSc2nnc(Cc3nn(C)c(=O)c4ccccc34)n2C)cc1			4.52	
Cn1c(Cc2nn(C)c(=O)c3ccccc23)nnc1SCCCCCC(=O)Nc1ccc(Cl)cc1Cl			5.01	
CCOC(=O)c1ccccc1NC(=O)CSc1nnc(Cc2nn(C)c(=O)c3ccccc23)n1C			4.52	
Cn1c(Cc2nn(C)c(=O)c3ccccc23)nnc1SCc1cn(C23CC4CC(CC(C4)C2)C3)nn1			4.52	
COc1ccc(NC(=O)CSc2nnc(Cc3nn(C)c(=O)c4ccccc34)n2C)cc1				IC50 (IL15-IL15 receptor [2]): Not Active; IC50 [1]: Not Active
Cn1c(Cc2nn(C)c(=O)c3ccccc23)nnc1SCC(=O)Nc1ccc(Cl)cc1Cl	4.85	5.04	4.94	pKd (Interleukin-15): 4.32; pKd (Interleukin-2): 4.98
Cn1c(Cc2nn(C)c(=O)c3ccccc23)nnc1SCC(=O)Nc1ccc(I)cc1				IC50 (IL15-IL15 receptor [2]): Not Active; IC50 [1]: Not Active
Cn1c(Cc2nn(C)c(=O)c3ccccc23)nnc1SCC(=O)Nc1ccc(F)cc1F				IC50 (IL15-IL15 receptor [2]): Not Active
Cn1c(Cc2nn(C)c(=O)c3ccccc23)nnc1SCCCCCCCC(=O)Nc1ccc(O)cc1O			4.68	
CCCOc1ccc(NC(=O)CSc2nnc(Cc3nn(C)c(=O)c4ccccc34)n2C)cc1			< 4.52	
Cn1c(Cc2nn(C)c(=O)c3ccccc23)nnc1SCCCCCCCC(=O)Nc1ccc(I)cc1			6.10	
Cn1c(Cc2nn(C)c(=O)c3ccccc23)nnc1SCCCCCCCCCCC(=O)Nc1ccc(Cl)cc1Cl	6.80	6.85	5.36	
Cn1c(Cc2nn(C)c(=O)c3ccccc23)nnc1SCCCCCCCC(=O)Nc1ccccc1O			4.64	

Compound	pIC50 [3]	pIC50 (IL15-IL15 receptor [4])	pIC50 [1]	also measured
Cn1c(Cc2nn(C)c(=O)c3ccccc23)nnc1SCCCCCCCCCCC(=O)Nc1cccc2ccccc12			5.07	
Cn1c(Cc2nn(C)c(=O)c3ccccc23)nnc1SCCCCCCCC(=O)Nc1cccc2ccccc12			5.72	
Cn1c(Cc2nn(C)c(=O)c3ccccc23)nnc1SCCCCCCCC(=O)NC12CC3CC(CC(C3)C1)C2	6.82	6.68	5.74	pKd (Interleukin-15): 4.11
Cn1c(Cc2nn(C)c(=O)c3ccccc23)nnc1SCCCCCCCCCCCCCCCC(=O)Nc1ccc(Cl)cc1Cl			5.34	
Cn1c(Cc2nn(C)c(=O)c3ccccc23)nnc1SCc1cn(CCCCC(=O)Nc2ccc(Cl)cc2Cl)nn1			< 4.52	
Cn1c(Cc2nn(C)c(=O)c3ccccc23)nnc1SCCCCCCCC(=O)Nc1ccc(Br)cc1Br	7.08	7.04	5.89	pKd (Interleukin-15): 4.94; pKd (Interleukin-2): 5.00
CC(C)Oc1ccc(NC(=O)CSc2nnc(Cc3nn(C)c(=O)c4ccccc34)n2C)cc1			< 4.52	
Cn1c(Cc2nn(C)c(=O)c3ccccc23)nnc1SCCCC(=O)Nc1ccc(Cl)cc1Cl			4.95	
COc1ccc(NC(=O)CCCCCCCSc2nnc(Cc3nn(C)c(=O)c4ccccc34)n2C)c(O)c1	6.65	6.44	6.00	pKd (Interleukin-15): 4.67; pKd (Interleukin-2): 4.90
Cn1c(Cc2nn(C)c(=O)c3ccccc23)nnc1SCC(=O)Nc1ccc(O)cc1				IC50 (IL15-IL15 receptor [2]): Not Active; IC50 [1]: Not Active
Cn1c(Cc2nn(C)c(=O)c3ccccc23)nnc1SCC(=O)Nc1ccccc1C(=O)O				IC50 (IL15-IL15 receptor [2]): Not Active; IC50 [1]: Not Active
Cn1nc(Cc2nnc(SCCCCCCCCCCC(=O)Nc3ccc(Cl)cc3Cl)o2)c2ccccc2c1=O			5.12	
CN(C(=O)CCCCCCCSc1nnc(Cc2nn(C)c(=O)c3ccccc23)n1C)c1ccc(Cl)cc1Cl			5.08	
Cn1c(Cc2nn(C)c(=O)c3ccccc23)nnc1SCCCCCCCC(=O)Nc1ccc(O)cc1			< 4.52	
CCOC(=O)c1cccc(NC(=O)CSc2nnc(Cc3nn(C)c(=O)c4ccccc34)n2C)c1				IC50 (IL15-IL15 receptor [2]): Not Active; IC50 [1]: Not Active
Cn1c(Cc2nn(C)c(=O)c3ccccc23)nnc1SCCCCCCCCCC(=O)Nc1ccc(Cl)cc1Cl			5.80	
Cn1c(Cc2nn(C)c(=O)c3ccccc23)nnc1SCCCCCCCC(=O)Nc1ccc(Cl)cc1			6.10	

Further lines, with some results ahead:

pIC50 [3]	pIC50 (IL15-IL15 receptor [4])	Compound	pIC50 [1]	also measured
7.23	6.91	Cn1c(Cc2nn(C)c(=O)c3ccccc23)nnc1SCCCCCCCCCCC(=O)NC12CC3CC(CC(C3)C1)C2	5.31	pKd (Interleukin-15): 4.80
7.14	7.00	Cn1c(Cc2nn(C)c(=O)c3ccccc23)nnc1SCCCCCCCC(=O)Nc1ccc(N=[N+]=[N-])cc1	5.96	pKd (Interleukin-15): 4.37
7.05	7.03	CC(C)Oc1ccc(NC(=O)CCCCCCCSc2nnc(Cc3nn(C)c(=O)c4ccccc34)n2C)cc1	6.22	pKd (Interleukin-15): 4.68
6.69	6.70	COc1ccc(NC(=O)CCCCCCCSc2nnc(Cc3nn(C)c(=O)c4ccccc34)n2C)cc1	5.49	pKd (Interleukin-15): 4.59
< 4.52	< 4.52	Cn1c(Cc2nn(C)c(=O)c3ccccc23)nnc1SCC(=O)NC12CC3CC(CC(C3)C1)C2		IC50 (IL15-IL15 receptor [2]): Not Active; IC50 [1]: Not Active
7.16	7.12	Cc1ccc(NC(=O)CCCCCCCSc2nnc(Cc3nn(C)c(=O)c4ccccc34)n2C)c(Cl)c1	5.77	pKd (Interleukin-15): 4.62
7.37	7.24	CCOC(=O)c1cccc(NC(=O)CCCCCCCSc2nnc(Cc3nn(C)c(=O)c4ccccc34)n2C)c1	6.22	pKd (Interleukin-15): 4.66; pKd (Interleukin-2): 4.64
6.80	6.82	Cn1c(Cc2nn(C)c(=O)c3ccccc23)nnc1SCCCCCCCC(=O)Nc1ccc(Cl)cc1Cl	5.96	pKd (Interleukin-15): 4.72; pKd (Interleukin-2): 5.10
7.12	6.96	Cn1c(Cc2nn(C)c(=O)c3ccccc23)nnc1SCCCCCCCC(=O)Nc1ccc(F)cc1F	6.00	
7.28	7.40	CCCOc1ccc(NC(=O)CCCCCCCSc2nnc(Cc3nn(C)c(=O)c4ccccc34)n2C)cc1	6.05	pKd (Interleukin-15): 4.72
7.24	7.26	CC(C)COc1ccc(NC(=O)CCCCCCCSc2nnc(Cc3nn(C)c(=O)c4ccccc34)n2C)cc1	5.52	pKd (Interleukin-15): 4.60
6.79	6.69	COc1ccc(NC(=O)CCCCCCCSc2nnc(Cc3nn(C)c(=O)c4ccccc34)n2C)c(OC)c1	6.05	pKd (Interleukin-15): 4.71; pKd (Interleukin-2): 4.56
